# According to ChEMBL document CHEMBL1122226, “6-Aryl-4,5-dihydro-3(2H)-pyridazinones. A new class of compounds with platelet aggregation inhibiting and hypotensive activities” (J Med Chem, 1983):
# Legend:
# Homo sapiens [1] = species: Homo sapiens; test: Relative activity (compared to acetylsalicylic acid) for in vitro inhibition of collagen-induced human platelet aggregation; format: functional
# Homo sapiens [2] = species: Homo sapiens; test: In vitro inhibition of collagen-induced human platelet aggregation.; format: functional, organism-based
# Summary of the method: (§1)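 Human venous blood citrated with 10% v/v sodium citrate (3.8%); platelet-rich plasma spun at 300g, 10 min, 4 °C, used within 2 h. Compound in Me2SO (1% final) preincubated 10 min at room temperature; aggregation triggered by collagen 0.02 mg/mL final or ADP 0.85 μg/mL final; maximum rate read in Born aggregometer. EC50 from log dose–effect regression with 95% confidence limits.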
# Homo sapiens [3] = species: Homo sapiens; test: In vitro inhibition of ADP-induced human platelet aggregation; format: functional; summary of the method: as §1
# Rattus norvegicus [4] = test: In vitro hypotensive activity in anesthetized rats after intraperitoneal administration.; format: functional; details: ip, in the assay text read “In vivo” for “In vitro”
# Summary of the method: (§2)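 Male Sprague-Dawley rats, 230-280 g, urethane-anesthetized (ip); carotid arterial pressure recorded continuously by pressure transducer. Compounds given ip at 2 mL/kg. ED20, dose lowering mean carotid pressure by 20%, from log dose–effect regression; dihydralazine as reference.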
# Rattus norvegicus [5] = test: Activity relative to dihydralazine for in vitro hypotensive activity in anesthetized rats; format: functional; details: in the assay text read “in vivo” for “in vitro”; summary of the method: as §2
# Rattus norvegicus [6] = test: Ex vivo inhibition of collagen-induced rat platelet aggregation after peroral administration; format: functional; details: po
# Summary of the method: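 Male Sprague-Dawley rats, 200-250 g, dosed orally, three rats per dose. Blood drawn by heart puncture under ether 1 h post-dose; platelet-rich plasma prepared by centrifugation; aggregation induced with collagen 0.02 mg/mL final, maximum rate read in Born aggregometer.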
# Rattus norvegicus [7] = species: Rattus norvegicus; test: Relative activity in rats based on acetylsalicylic acid; format: functional
# [8] = In vitro inhibition of collagen induced aggregation of human plateles and the ratio of ED33 to EC50 was reported; format: functional
# Summary of the method: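 Ratio of oral ED33 (male Sprague-Dawley rats, 3 per dose, blood taken 1 h post-dose, collagen-triggered aggregation) to in vitro EC50 (human citrated platelet-rich plasma, 10 min room-temperature preincubation in 1% Me2SO, collagen 0.02 mg/mL final, regression-derived).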
# Rattus norvegicus [9] = test: In vivo hypotensive activity in anesthetized rats after intravenous administration.
Compound,"EC50 (Homo sapiens [2]; Homo sapiens, read-out: EC50) [µg/mL]","EC50 (Homo sapiens [3]; Homo sapiens, read-out: EC50) [µg/mL]",EC50 (Homo sapiens [2]) [µg/mL],EC50 (Homo sapiens [3]) [µg/mL],Relative activity (Homo sapiens [1]),ED20 (Rattus norvegicus [4]) [mg/kg],Relative activity (Rattus norvegicus [5]),ED33 (Rattus norvegicus [6]) [mg/kg],Relative activity (Rattus norvegicus [7]),Ratio [8],ED20 (Rattus norvegicus [9]) [mg/kg]
CC1CC(=O)NN=C1c1ccc(NC(=O)C(C)(C)Br)cc1 (stereo unspecified),,0.33,,,,2.93,0.12,3.49,66.8,3.9,
CC1CC(=O)NN=C1c1ccc(NC(=O)C(C)(C)CBr)cc1 (stereo unspecified),,0.5,,,1123,0.34,0.99,3.5,66.6,8,
CCC(Br)C(=O)Nc1ccc(C2=NNC(=O)CC2C)cc1 (stereo unspecified),,0.052,,,,1.49,0.23,2.58,90.3,9.6,
CC(Br)C(=O)Nc1ccc(C2=NNC(=O)CC2C)cc1 (stereo unspecified),,0.26,,,,0.4,0.85,8.18,28.5,14.1,
CC(Cl)C(=O)Nc1ccc(C2=NNC(=O)C(C)C2)cc1 (stereo unspecified),33.8,32.9,,,15,> 1,<0.34,,,,
CC1CC(c2ccc(N)cc2)=NNC1=O (stereo unspecified),46.9,43.8,,,11,> 1,<0.34,,,,
COc1ccc2c(c1)c(CC(=O)O)c(C)n2C(=O)c1ccc(Cl)cc1 [INDOMETHACIN],,,200,,2.47,,,,,,
CC(=O)Oc1ccccc1C(=O)O [ASPIRIN],,,494,,1,,1,233,,0.47,
CC(=O)Nc1ccc(C2=NN(C)C(=O)CC2)cc1,> 46.4,> 46.4,,,<11,1,0.34,,,,
N/N=c1\[nH][nH]/c(=N\N)c2ccccc12 [DIHYDRALAZINE],,,149,310,3,0.34,1,,,,
CCCCC[C@H](O)/C=C/[C@@H]1[C@H]2C/C(=C/CCCC(=O)O)O[C@H]2C[C@H]1O [EPOPROSTENOL],0.00165,0.0174,,,299394,,,,,,0.00067
CC(Cl)C(=O)Nc1ccc(C2=NNC(=O)CC2C)cc1 (stereo unspecified) [AMIPIZONE],,0.099,,,15936,0.0081,41.7,0.63,370,20.3,
CN1N=C(c2ccc(N)cc2)CCC1=O,> 46.4,> 46.4,,,<11,> 1,<0.34,,,,
CC(=O)Nc1ccc(C2=NNC(=O)C(C)C2)cc1 (stereo unspecified),46.4,46.4,,,11,> 1,<0.34,,,,
CC(Cl)CC(=O)Nc1ccc(C2=NNC(=O)CC2C)cc1 (stereo unspecified),3.29,4.78,,,150,0.187,1.81,,,,
CCC(Cl)C(=O)Nc1ccc(C2=NNC(=O)CC2C)cc1 (stereo unspecified),0.069,0.035,,,7159,0.65,0.52,0.66,353,9.6,
CC1CC(=O)NN=C1c1ccc(NC(=O)C(C)(C)CCl)cc1 (stereo unspecified),,0.28,,,1051,0.61,0.55,5,46.6,10.6,
Nc1cccc(C2=NNC(=O)CC2)c1,> 46.4,> 46.4,,,<11,> 1,<0.34,,,,

# Further lines, with some results ahead:
"EC50 (Homo sapiens [2]; Homo sapiens, read-out: EC50) [µg/mL]","EC50 (Homo sapiens [3]; Homo sapiens, read-out: EC50) [µg/mL]",EC50 (Homo sapiens [2]) [µg/mL],EC50 (Homo sapiens [3]) [µg/mL],Compound,Relative activity (Homo sapiens [1]),ED20 (Rattus norvegicus [4]) [mg/kg],Relative activity (Rattus norvegicus [5]),ED33 (Rattus norvegicus [6]) [mg/kg],Relative activity (Rattus norvegicus [7]),Ratio [8],ED20 (Rattus norvegicus [9]) [mg/kg]
3.34,2.64,,,CCCCC(=O)Nc1ccc(C2=NNC(=O)CC2)cc1,148,1,0.34,,,,
1.66,1.63,,,CC1CC(=O)NN=C1c1ccc(NC(=O)CCCCl)cc1 (stereo unspecified),298,0.32,,,,,
> 46.4,> 46.4,,,O=C1CCC(c2ccc(NC(=O)CCCCl)cc2)=NN1,<11,> 1,<0.34,,,,
~21.5,~46.4,,,O=C1CCC(c2ccc(NC(=O)CN3CCOCC3)cc2)=NN1,~23,> 1,<0.34,,,,
,0.15,,,CC1CC(=O)NN=C1c1ccc(NC(=O)CCl)cc1 (stereo unspecified),,0.15,2.25,12.2,19.1,111,
5.27,3.74,,,O=CNc1ccc(C2=NNC(=O)CC2)cc1,94,0.32,1.06,,,,
,0.16,,,CC1CC(=O)NN=C1c1ccc(NC(=O)CCCl)cc1 (stereo unspecified),1647,0.044,7.68,47.5,4.9,158,
0.9,0.98,,,O=C1CCC(c2ccc(NC(=O)CCCl)cc2)=NN1,549,> 1,<0.34,41.7,5.6,46.3,
9.24,11.4,,,CC(C)(CCl)C(=O)Nc1ccc(C2=NNC(=O)CC2)cc1,54,> 1,<0.34,,,,
> 46.4,> 46.4,,,CN1N=C(c2ccc(NC(=O)CCl)cc2)CCC1=O,<11,> 1,<0.34,,,,
> 46.4,> 46.4,,,CC(=O)Nc1cccc(C2=NNC(=O)CC2)c1,<11,> 1,<0.34,,,,
~4.64,~21.5,,,C=CCNCC(=O)Nc1ccc(C2=NNC(=O)CC2)cc1.Cl,~107,> 1,<0.34,,,,
~21.5,~21.5,,,CCC(C)NCC(=O)Nc1ccc(C2=NNC(=O)CC2)cc1.Cl (stereo unspecified),~23,> 1,<0.34,,,,
~21.5,~46.4,,,CC(C)NCC(=O)Nc1ccc(C2=NNC(=O)CC2)cc1.Cl,~23,> 1,<0.34,,,,
1.45,1.44,,,CCCC(=O)Nc1ccc(C2=NNC(=O)CC2)cc1,341,0.46,0.74,,,,
14.8,46.4,,,Nc1ccc(C2=NNC(=O)CC2)cc1,33,0.18,1.88,,,,
> 46.4,> 46.4,,,C[N+]1(CC(=O)Nc2ccc(C3=NNC(=O)CC3)cc2)CCCC1.[Cl-],<11,> 1,<0.34,,,,
~10,~46.4,,,CCCNCC(=O)Nc1ccc(C2=NNC(=O)CC2)cc1.Cl,~49,> 1,<0.34,,,,
,0.39,,,O=C1CCC(c2ccc(NC(=O)CCl)cc2)=NN1,1976,0.37,0.91,15.7,14.8,62.8,
0.74,0.64,,,CCC(=O)Nc1ccc(C2=NNC(=O)CC2)cc1,668,0.06,5.63,41.6,5.6,56.3,
1.09,1,,,CC(=O)Nc1ccc(C2=NNC(=O)CC2)cc1,453,0.2,1.69,,,,
0.28,0.45,,,CC(Cl)C(=O)Nc1ccc(C2=NNC(=O)CC2)cc1 (stereo unspecified),1764,0.53,0.64,22.6,10.3,82.7,
3.16,1.47,,,CCC(Cl)C(=O)Nc1ccc(C2=NNC(=O)CC2)cc1 (stereo unspecified),156,0.37,0.91,,,,
~10,~10,,,CCN(CC)CC(=O)Nc1ccc(C2=NNC(=O)CC2)cc1.Cl,~49,> 1,<0.34,,,,
6.31,21.9,,,CC1CC(c2ccc(NC(=O)CCl)cc2)=NNC1=O (stereo unspecified),78,> 1,<0.34,,,,
